Screening results from PubChem BioAssay.
IDH1 mut inh: blocks human IDH1 R132H reductase activity. inhibition, % at 10 µM. diaphorase/resazurin fluorescence, 60 min. O75874. 70,000 compounds, 0.18% hits; in the data active = inhibition above about 34%; inconclusive = no clear call, values can overlap the other calls; inactive = below about 11%;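 also: 0% = DMSO and 100% = no enzyme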
Target sequence (O75874 whole entry R132H): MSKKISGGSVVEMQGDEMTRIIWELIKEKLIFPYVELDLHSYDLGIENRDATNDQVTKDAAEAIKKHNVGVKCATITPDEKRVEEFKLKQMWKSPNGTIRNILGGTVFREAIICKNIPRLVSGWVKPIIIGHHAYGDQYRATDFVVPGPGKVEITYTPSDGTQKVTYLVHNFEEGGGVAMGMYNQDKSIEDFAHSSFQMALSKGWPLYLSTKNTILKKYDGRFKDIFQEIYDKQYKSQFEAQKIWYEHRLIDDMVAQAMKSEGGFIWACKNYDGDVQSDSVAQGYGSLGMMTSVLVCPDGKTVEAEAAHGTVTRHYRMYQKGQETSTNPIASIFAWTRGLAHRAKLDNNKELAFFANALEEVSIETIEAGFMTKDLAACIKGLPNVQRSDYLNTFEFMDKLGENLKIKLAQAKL
T cruzi growth-1: inhibitors of T. cruzi proliferation. T. cruzi beta-gal in NIH3T3, GalScreen luminescence, 90 h. inhibition, % at 8.34 µM. 77,000 compounds, 5.9% hits;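 active = mean inhibition above about 93%, with at least 55% of replicates each passing it, limit read from the data, passing the limit was not always enough; inconclusive = only one of those two conditions holds; inactive = neither condition holds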
GASC1 inh: blocks human GASC-1 (KDM4C) demethylase activity | Q9H3R0 | GST-KDM4C 2-372, H3K9me3 peptide, LANCE TR-FRET | inhibition, % at 12.5 µM | 96,000 compounds, 0.15% hits | AID 720574;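 active = mean replicate inhibition above about 25%, with at least 55% of replicates also reaching it, limit read from the data, passing the limit was not always enough; inconclusive = only one of those two conditions met; inactive = neither condition met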
Target sequence (Q9H3R0 2-372 limits assumed): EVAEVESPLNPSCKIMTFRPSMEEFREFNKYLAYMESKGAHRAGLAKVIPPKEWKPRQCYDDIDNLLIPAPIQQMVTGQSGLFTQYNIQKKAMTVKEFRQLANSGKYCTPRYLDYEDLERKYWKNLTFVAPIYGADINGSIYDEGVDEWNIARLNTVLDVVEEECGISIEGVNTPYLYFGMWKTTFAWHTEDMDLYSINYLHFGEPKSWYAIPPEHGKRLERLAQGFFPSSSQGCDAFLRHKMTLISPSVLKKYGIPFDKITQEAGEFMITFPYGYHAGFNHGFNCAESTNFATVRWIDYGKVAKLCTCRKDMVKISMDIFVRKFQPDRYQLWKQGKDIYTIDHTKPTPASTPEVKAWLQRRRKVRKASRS
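Test system – GST-tagged GASC-1 (JMJD2C) catalytic fragment, aa 2-372 · Medium – HEPES buffer, pH 7.5, plus ascorbate · Reagent – H3K9me3 peptide with Fe(II)/2OG · Compound – one test concentration per compound · Timing – 30 min reaction, 60 min detection, RT · Technique – TR-FRET with Eu antibody and ULight streptavidin, EDTA stop · Read-out basis – inhibition from TR-FRET ratio decrease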
Pf Dd2 inh: P. falciparum Dd2 growth inhibition | SYBR Green, 72 h; active compounds read low | activity change, % at 10 µM | 94,000 compounds, 2.3% hits | AID 1159554; in the data active = activity change below about -80%; inconclusive = no clear call, values can overlap the other calls
T cruzi growth-2: inhibitors of T. cruzi proliferation. shares compounds with T cruzi growth-1. T. cruzi beta-gal in NIH3T3, GalScreen luminescence, 90 h. inhibition, % at 8.35 µM. 5,600 compounds, 72% hits. AID 651739;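 active = mean replicate inhibition above about 95% and at least 55% of replicates individually reaching it, limit read from the data; inconclusive = only one of the two criteria is met; inactive = neither criterion is met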
T cruzi growth-3: blocks T. cruzi growth in NIH3T3 host cells. 5,600 compounds, 21% hits. T. cruzi beta-gal in NIH3T3, GalScreen luminescence, 90 h. shares compounds with T cruzi growth-1. inhibition, % at 2.09 µM;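 active = mean inhibition above about 95%, with at least 55% of replicates also reaching it, limit read from the data; inconclusive = meets just one of the two conditions; inactive = meets neither condition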;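 also: plate controls were neutral control median for no effect and positive control median for full effect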
NIH3T3 tox: NIH/3T3 (mouse) viability loss. shares compounds with T cruzi growth-1. NIH/3T3 viability, CellTiter-Glo ATP luminescence, 90 h. cytotoxicity (signal decrease), % at 8.35 µM. 5,600 compounds, 14% hits;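 active = mean signal decrease across replicates above about 35% based on untreated-well scatter, with enough replicates individually passing, limit read from the data; inconclusive = no rule stated though some were filed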;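 also: 0% = median of neutral control wells and 100% = median of positive control wells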
NIH3T3 tox 2: cytotoxicity in mouse NIH/3T3 fibroblasts; AID 651744; NIH/3T3 viability, CellTiter-Glo ATP luminescence, 90 h; shares compounds with T cruzi growth-1; 5,600 compounds, 56% hits; inhibition, % at 24.9 µM;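 active = mean loss of cell viability signal at or above a set limit, and enough replicates individually reaching it; inconclusive = meets only the mean limit or only the replicate share; inactive = meets neither condition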;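 also: 0% = median of neutral control wells and 100% = median of positive control wells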
* = called active by the depositor; ? = inconclusive; . = not tested or not shown. Compounds with a hit are over-represented: about 5.8% of the library has one in this group of screens.

SMILES | IDH1 mut inh | T cruzi growth-1 | GASC1 inh | Pf Dd2 inh | T cruzi growth-2 | T cruzi growth-3 | NIH3T3 tox | NIH3T3 tox 2
C/C=C/c1cnc2c(c1)C(=O)N([C@H](C)CO)C[C@@H](C)[C@H](CN(C)C(=O)Cc1ccccn1)O2 | 0.0 | . | 0.7 | 16.2 | . | . | . | .
C/C=C/c1ccc2c(c1)O[C@@H](CN(C)Cc1ccncc1)[C@H](C)CN([C@H](C)CO)S2(=O)=O | 43.1* | 102.4* | 17.0 | -55.4 | 98.8* | 103.6* | ? | 69.0*
C[C@@H]1CCCCO[C@H](CN(C)S(=O)(=O)c2ccc(Cl)cc2)[C@@H](C)CN([C@@H](C)CO)C(=O)c2cc(NC(=O)C3CCCCC3)ccc2O1 | 1.5 | 108.1* | -0.1 | -81.4* | 111.5* | ? | 7.1 | -21.2
COc1ccc(CN(C)C[C@H]2OCCCC[C@H](C)Oc3ccc(NC(=O)C4CCCCC4)cc3C(=O)N([C@@H](C)CO)C[C@@H]2C)cc1 | -0.9 | 104.4* | 2.2 | -58.4 | 106.7* | 46.3 | -17.6 | 68.6*
O=C(NC[C@H]1[C@H](c2ccccc2)[C@@H](CO)N1Cc1ccccn1)C1CCCC1 | . | -64.9 | 4.1 | 3.3 | . | . | . | .
C[C@@H]1CCCCO[C@@H](CN(C)Cc2ccc(Cl)c(Cl)c2)[C@H](C)CN([C@@H](C)CO)C(=O)c2cc(NC(=O)Nc3ccc4c(c3)OCO4)ccc2O1 | . | 103.7 | -1.2 | -54.8 | . | . | . | .
C/C=C/c1ccc([C@@H]2[C@H](CO)N(Cc3ccccn3)[C@H]2CNC(C)=O)cc1 | . | 97.7* | 3.4 | 2.9 | -16.5 | -13.2 | -0.1 | 9.4
Cc1ccccc1-c1ccc([C@@H]2[C@H](CO)N3CCCCN(S(=O)(=O)c4cn(C)cn4)C[C@@H]23)cc1 | . | 62.6 | 0.7 | 8.9 | . | . | . | .
C[C@@H]1CN([C@H](C)CO)S(=O)(=O)c2ccc(/C=C/c3ccccc3)cc2O[C@H]1CN(C)Cc1cncnc1 | -1.7 | 106.7* | -2.7 | -67.0 | 98.4* | 84.9 | 58.7* | 64.6*
COc1ccc(S(=O)(=O)N(C)C[C@H]2Oc3ccc(NC(=O)Nc4ccc(C(F)(F)F)cc4)cc3C(=O)N([C@@H](C)CO)C[C@H]2C)cc1 | 0.3 | ? | -4.0 | 11.0 | 99.4* | 60.4 | 44.8* | 80.9*
COc1cccc2cc(-c3nnc(SCC(=O)Nc4sc5c(c4C#N)CCCC5)n3C)oc12 | 0.4 | . | . | . | . | . | . | .
C[C@H](CO)N1C[C@H](C)[C@@H](CN(C)Cc2ccc(-c3ccccc3)cc2)Oc2c(NC(=O)NC3CCCCC3)cccc2C1=O | . | 104.6* | . | -38.9 | 105.9* | 88.7 | -29.6 | 104.2*
O=C(C[C@H]1CC[C@H]2[C@@H](COC[C@H](O)CN2Cc2ccc(Oc3ccccc3)cc2)O1)Nc1nccs1 | . | 190.7* | 2.8 | -52.4 | 102.9* | 53.5 | 3.0 | 19.8
CCCN(C)C[C@H]1Oc2ncc(-c3cccc(C#N)c3)cc2C(=O)N([C@@H](C)CO)C[C@@H]1C | -0.7 | 1.2 | 0.4 | -40.3 | . | . | . | .
N#C[C@H]1[C@@H](c2ccc(C#CCC3CCCC3)cc2)[C@H](CO)N1C(=O)CN1CCOCC1 | . | 90.1 | -1.2 | -28.4 | . | . | . | .
C[C@@H]1CN([C@H](C)CO)S(=O)(=O)c2ccc(-c3ccncc3)cc2O[C@@H]1CN(C)C(=O)Nc1ccc(F)cc1 | . | 107.7* | 0.1 | 8.1 | 97.0* | 77.2 | 11.4 | 39.3*
C[C@H](CO)N1C[C@H](C)[C@@H](CN(C)C(=O)Nc2ccc(F)cc2)Oc2cc(-c3ccncc3)ccc2S1(=O)=O | -1.2 | 93.3 | 0.0 | -32.2 | . | . | . | .
C[C@H](CO)N1C[C@H](C)[C@@H](CN(C)Cc2ccc(Oc3ccccc3)cc2)Oc2ccc(NC(=O)C3CC3)cc2C1=O | 2.1 | 18.0 | 0.4 | -14.8 | . | . | . | .
C[C@H](CO)N1C[C@H](C)[C@@H](CN(C)C(=O)Nc2ccccc2F)Oc2cc(-c3cccc(C#N)c3)ccc2S1(=O)=O | . | ? | -0.2 | -50.5 | 103.2* | 50.8 | 41.3* | 69.2*
O=C(C[C@H]1C=C[C@H](NC(=O)Cc2cccnc2)[C@@H](CO)O1)Nc1ccc(-c2ccccc2)cc1 | . | . | 2.1 | 39.6 | . | . | . | .
COc1ccc(S(=O)(=O)Nc2ccc3c(c2)CC(=O)N([C@H](C)CO)C[C@H](C)[C@@H](CN(C)Cc2ccc4c(c2)OCO4)O3)cc1 | 2.1 | ? | 1.0 | -24.9 | 107.5* | 62.4 | -16.6 | -5.3
Cc1ccc(S(=O)(=O)Nc2ccc3c(c2)C(=O)N([C@@H](C)CO)C[C@@H](C)[C@H](CN(C)C(=O)Nc2ccc(F)cc2)OCCCC[C@@H](C)O3)cc1 | 1.4 | ? | -0.4 | -49.9 | 101.5* | 82.2 | 9.3 | 23.5
CCCNC(=O)N1C[C@@H]2[C@H](c3ccccc31)[C@H](CO)N2Cc1ccc(F)cc1 | . | 21.2 | -1.7 | -15.6 | . | . | . | .
C[C@@H]1CN([C@H](C)CO)C(=O)CCCn2cc(nn2)CO[C@@H]1CN(C)C(=O)Nc1cccc(F)c1 | . | 11.2 | -0.5 | 9.0 | . | . | . | .
O=C(NCC[C@@H]1CC[C@@H](NC(=O)C2CC2)[C@H](CO)O1)c1cc(Cl)cc(Cl)c1 | 0.3 | . | -1.3 | . | . | . | . | .
SMILES | IDH1 mut inh | T cruzi growth-1 | GASC1 inh | Pf Dd2 inh | T cruzi growth-2 | T cruzi growth-3 | NIH3T3 tox | NIH3T3 tox 2
O=C(Nc1cccc(F)c1)N1CCCCN2[C@@H](CO)[C@H](c3ccc(-c4ccccc4F)cc3)[C@@H]2C1 | . | 109.8* | -0.8 | -30.4 | 99.1* | 85.3 | 81.8* | 106.6*
CCCC#Cc1ccc([C@@H]2[C@@H](C#N)N(C(=O)C3CCCCC3)[C@@H]2CO)cc1 | . | 103.4* | 0.0 | 8.6 | 99.6* | 91.2 | 2.4 | 14.1
C[C@@H]1CN([C@@H](C)CO)C(=O)c2c(c3ccccc3n2C)-c2ccccc2CO[C@H]1CN(C)S(C)(=O)=O | . | 20.8 | 0.5 | 5.9 | . | . | . | .
C/C=C/c1ccc([C@@H]2[C@@H](CO)N(Cc3ccccn3)[C@H]2CNC(C)=O)cc1 | . | 78.9 | 3.3 | 9.2 | . | . | . | .
C[C@H](CO)N1C[C@H](C)[C@@H](CN(C)Cc2ccccc2)Oc2ccc(NC(=O)NC3CCCCC3)cc2C1=O | . | -8.7 | 4.2 | 5.8 | . | . | . | .
Cc1noc(C)c1NC(=O)Nc1cccc2c1O[C@H](CN(C)Cc1ccc(Oc3ccccc3)cc1)[C@H](C)CN([C@H](C)CO)C2=O | 2.1 | 15.3 | -0.4 | -57.4 | . | . | . | .
COc1cccc(NC(=O)N(C)C[C@H]2Oc3cc(-c4ccccc4F)ccc3S(=O)(=O)N([C@H](C)CO)C[C@@H]2C)c1 | -0.3 | ? | -1.7 | -41.4 | 97.9* | -20.5 | 7.4 | ?
Cc1ccccc1-c1ccc2c(c1)O[C@H](CN(C)Cc1ccncc1)[C@@H](C)CN([C@@H](C)CO)S2(=O)=O | 45.2* | 96.8* | -0.6 | ? | 99.2* | 98.5* | 40.8* | 104.8*
CC(C)C#Cc1ccc2c(c1)O[C@@H](CN(C)Cc1cccnc1)[C@@H](C)CN([C@H](C)CO)S2(=O)=O | . | ? | 0.1 | -21.5 | 99.2* | 78.8 | 24.7 | 23.5
